pIC50: −log10 of the molar value. Values after ≈ are worked out from the molar mass of the structure shown. Active and inactive are the calls of the source. The rule behind the calls is not given here.
Key:
[1] = Drug metabolism in liver microsomes (unknown origin) assessed as compound remaining at 5 ug/ml after 5 mins in presence of NADPH by UPLC analysis; assay type: ADME, Microsome; conditions: read-out: Drug metabolism
Method in brief: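 Microsomal metabolic stability; percentage of compound remaining intact measured after 5 min incubation in presence of microsomes.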

[2] = tested on: MCF7; experiment: Cell cycle arrest in human MCF7 cells assessed as accumulation at S phase at 6 uM after 24 hrs by propidium iodide staining based flow cytometry (reference value: 34.03%); assay type: functional
Method in brief: (§1)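 Cells treated 24 h with test compound, MCF-7 at various concentrations and PC-3 at various concentrations; cells harvested, stained with propidium iodide and acquired by flow cytometry for cell cycle phase distribution.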

[3] = tested on: 4T1; experiment: Cytotoxicity against mouse 4T1 cells assessed as decrease in cell viability after 24 hrs by MTT assay; assay type: functional, cell-based; conditions: 4T1, 24 h
Method in brief: (§2)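 Cell viability by MTT after 24 h compound exposure; curcumin as standard. IC50 in µM from three independent experiments, expressed as mean ± SE.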

[4] = tested on: MCF7; experiment: Induction of apoptosis in human MCF7 cells assessed as necrotic cells at 9 uM after 24 hrs by annexin V-FITC/propidium iodide staining based flow cytometry (reference value: 4.76%); assay type: functional
Method in brief: (§3)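 Apoptosis by Annexin V-FITC/PI dual staining: MCF-7 cells treated 24 h at 3, 6 and 9 µM, then harvested, stained and acquired by flow cytometry; early apoptotic = AnnexinV+/PI−, live = AnnexinV−/PI−, necrotic = AnnexinV−/PI+.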

[5] = Stability in rat plasma assessed as compound remaining after 2 hrs at 37 degC by UPLC analysis; assay type: ADME, cell-free; conditions: read-out: Stability
Method in brief: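 Compound was incubated in plasma, and the percentage remaining intact was calculated at time points up to 2 h.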

[6] = tested on: MCF7; experiment: Cell cycle arrest in human MCF7 cells assessed as accumulation at G2/M phase at 6 uM after 24 hrs by propidium iodide staining based flow cytometry (reference value: 20.30%); assay type: functional; method in brief: as §1
[7] = tested on: MCF7; experiment: Cell cycle arrest in human MCF7 cells assessed as accumulation at S phase at 9 uM after 24 hrs by propidium iodide staining based flow cytometry (reference value: 34.03%); assay type: functional; method in brief: as §1
[8] = tested on: MDA-MB-231; experiment: Potency index, ratio of curcumin IC50 to compound IC50 in human MDA-MB-231 cells; assay type: functional
Method in brief: (§4)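 IC50 came from an MTT viability assay after 24 h compound exposure, with curcumin run as the standard. Values are mean ± SE of three independent experiments. The index is the curcumin IC50 divided by the compound IC50 in the same cell line.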

[9] = Stability of the compound in simulated intestinal fluid assessed as compound remaining after 2 hrs at 37 degC by UPLC analysis; assay type: ADME; conditions: read-out: Stability
[10] = tested on: MCF7; experiment: Cell cycle arrest in human MCF7 cells assessed as accumulation at G0/G1 phase at 6 uM after 24 hrs by propidium iodide staining based flow cytometry (reference value: 45.67%); assay type: functional; method in brief: as §1
[11] = tested on: HEK293; experiment: Cytotoxicity against human HEK293 cells assessed as decrease in cell viability after 24 hrs by MTT assay; assay type: cell-based; conditions: HEK293, 24 h; method in brief: as §2
[12] = tested on: MCF7; experiment: Induction of apoptosis in human MCF7 cells assessed as viable cells at 9 uM after 24 hrs by annexin V-FITC/propidium iodide staining based flow cytometry (reference value: 82.63%); assay type: functional; conditions: MCF7, 24 h, read-out: Activity
Method in brief: (§5)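 MCF-7 cells exposed to 3, 6 or 9 μM and PC-3 cells to 4.8 or 8.8 μM for 24 h, then harvested and dual-stained with Annexin V-FITC/PI and read by flow cytometry. Gates: live AnnexinV⁻/PI⁻, early apoptotic AnnexinV⁺/PI⁻, necrotic AnnexinV⁻/PI⁺.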

[13] = Stability of the compound in simulated gastric fluid assessed as compound remaining after 1 hr at 37 degC by UPLC analysis; assay type: ADME; conditions: read-out: Stability
[14] = tested on: MCF7; experiment: Cell cycle arrest in human MCF7 cells assessed as accumulation at G2/M phase at 3 uM after 24 hrs by propidium iodide staining based flow cytometry (reference value: 20.30%); assay type: functional; method in brief: as §1
[15] = tested on: MDA-MB-231; experiment: Cytotoxicity against human MDA-MB-231 cells assessed as decrease in cell viability after 24 hrs by MTT assay; assay type: functional, cell-based; conditions: MDA-MB-231, 24 h; method in brief: as §2
[16] = tested on: DU-145; experiment: Potency index, ratio of curcumin IC50 to compound IC50 in human DU145 cells; assay type: functional; method in brief: as §4
[17] = tested on: MCF7; experiment: Cytotoxicity against human MCF7 cells assessed as decrease in cell viability after 24 hrs by MTT assay; assay type: functional, cell-based; conditions: MCF7, 24 h; method in brief: as §2
[18] = Protein binding in rat plasma at 8 ug/ml after 15 mins by UPLC based charcoal adsorption method; assay type: ADME, cell-free; conditions: read-out: PPB (converted)
[19] = Intrinsic clearance in liver microsomes (unknown origin) assessed per mg of protein at 5 ug/ml in presence of NADPH by UPLC analysis; assay type: ADME, Microsome
[20] = tested on: MCF7; experiment: Induction of apoptosis in human MCF7 cells assessed as viable cells at 6 uM after 24 hrs by annexin V-FITC/propidium iodide staining based flow cytometry (reference value: 82.63%); assay type: functional; conditions: MCF7, 24 h, read-out: Activity; method in brief: as §5
[21] = Solubility of the compound in distilled water after 24 hrs by HPLC based shake flask method; assay type: physicochemical
[22] = tested on: PC-3; experiment: Potency index, ratio of curcumin IC50 to compound IC50 in human PC3 cells; assay type: functional; method in brief: as §4
[23] = tested on: PC-3; experiment: Cytotoxicity against human PC3 cells assessed as decrease in cell viability after 24 hrs by MTT assay; assay type: functional, cell-based; conditions: PC-3, 24 h; method in brief: as §2
[24] = tested on: MCF7; experiment: Induction of mitochondrial membrane depolarization in human MCF7 cells at 3 uM after 24 hrs by JC-1 staining based flow cytometry (reference value: 11%); assay type: functional
[25] = tested on: DU-145; experiment: Cytotoxicity against human DU145 cells assessed as decrease in cell viability after 24 hrs by MTT assay; assay type: functional, cell-based; conditions: DU-145, 24 h; method in brief: as §2
[26] = tested on: 4T1; experiment: Potency index, ratio of curcumin IC50 to compound IC50 in mouse 4T1 cells; assay type: functional; method in brief: as §4
[27] = tested on: MCF7; experiment: Induction of apoptosis in human MCF7 cells assessed as necrotic cells at 3 uM after 24 hrs by annexin V-FITC/propidium iodide staining based flow cytometry (reference value: 4.76%); assay type: functional; method in brief: as §3
[28] = tested on: MCF7; experiment: Decrease in Bcl-2 expression in human MCF7 cells at 3 to 9 uM after 24 hrs by Western blot analysis; assay type: functional, cell-based
Method in brief: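 MCF-7 or PC-3 cells treated with compound for 24 h, harvested; PCNA, Bax and Bcl-2 protein expression checked by Western blotting.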

[29] = Intrinsic clearance in liver microsomes (unknown origin) assessed per mg of protein at 8 ug/ml in presence of NADPH by UPLC analysis; assay type: ADME, Microsome
[30] = Elimination rate constant in liver microsomes (unknown origin) at 8 ug/ml measured up to 60 mins by UPLC analysis; assay type: ADME, Microsome
[31] = tested on: PC-3; experiment: Cell cycle arrest in human PC3 cells assessed as accumulation at G2/M phase at 4.8 uM after 24 hrs by propidium iodide staining based flow cytometry (reference value: 2.25%); assay type: functional; method in brief: as §1
[32] = tested on: PC-3; experiment: Cell cycle arrest in human PC3 cells assessed as accumulation at S phase at 4.8 uM after 24 hrs by propidium iodide staining based flow cytometry (reference value: 25.01%); assay type: functional; method in brief: as §1
[33] = tested on: PC-3; experiment: Induction of apoptosis in human PC3 cells assessed as increase in early apoptotic cells after 24 hrs by annexin V-FITC/propidium iodide staining based flow cytometry; assay type: functional, cell-based; method in brief: as §5
[34] = tested on: PC-3; experiment: Induction of mitochondrial membrane depolarization in human PC3 cells at 4.8 uM after 24 hrs by JC-1 staining based flow cytometry (reference value: 4.51%); assay type: functional

O=C1/C(=C/c2ccccc2F)CN(Cc2cn(Cc3ccc(F)cc3)nn2)C/C1=C\c1ccccc1F showed a remaining at 5 min, 5 ug/ml [1] of 46%, an Activity [2] of 44.43% and a pIC50 [3] of 5.19. It also gave an Activity [4] of 9.22%, a remaining at 2 h [5] of 96% and an Activity [6] of 43.6%. For the same compound, the Activity [7] was 62.67%, the “Ratio IC50” value [8] was “<=8.3” and the remaining at 2 h [9] was 65%. It also gave an Activity [10] of 11.97%, a pIC50 [11] of 4.34 and a viability at 9 µM [12] of 40.3%. It also gave a remaining at 1 h [13] of 85%, an Activity [14] of 25.7% and a pIC50 [15] of 5.00. For the same compound, the Ratio IC50 [16] was at most 9.5, the pIC50 [17] was 5.22 and the fraction unbound at 0.25 h, 8 ug/ml [18] was 0.188. The CLint [19] was 176 µL/min/mg, the viability at 6 µM [20] was 50% and the solubility thermodynamic at 24 h [21] was 2.08 µg/mL (≈ 4.16 µM). The “Ratio IC50” value [22] was “<=5.7”, the pIC50 [23] was 4.71 and the Activity [24] was 66.45%. The pIC50 [25] was 5.06, the “Ratio IC50” value [26] was “<=9.3” and the Activity [27] was 6.18%. The Activity [28] was “Active”.

With Cc1ccc(/C=C2\CN(Cc3cn(Cc4ccccc4F)nn3)C/C(=C\c3ccc(C)cc3)C2=O)cc1 the pIC50 [3] was 4.74, the remaining at 2 h [5] was 90% and the “Ratio IC50” value [8] was “<=8.3”. It also gave a remaining at 2 h [9] of 30%, a CLint [29] of 87 µL/min/mg and a pIC50 [11] of under 4.00. For the same compound, the k el at 1 h, 8 ug/ml [30] was 0.000733 s⁻¹, the remaining at 1 h [13] was 92% and the pIC50 [15] was 5.00. For the same compound, the Activity [31] was 8.36%, the Ratio IC50 [16] was at most 9.5 and the pIC50 [17] was 4.54. The fraction unbound at 0.25 h, 8 ug/ml [18] was 0.0301, the Activity [32] was 21.02% and the solubility thermodynamic at 24 h [21] was 1.12 µg/mL (≈ 2.27 µM). For the same compound, the “Ratio IC50” value [22] was “<=5.7”, the Activity [33] was “Dose-dependent effect” and the pIC50 [23] was 5.06. The pIC50 [25] was 5.02, the “Ratio IC50” value [26] was “<=9.3” and the Activity [34] was 29.85%.

From ChEMBL document CHEMBL4477254, “Synthesis and biological evaluation of some novel triazole hybrids of curcumin mimics and their selective anticancer activity against breast and prostate cancer cell lines” (Bioorg Med Chem Lett, 2016)
